Assay results published in ChEMBL document CHEMBL1123093, “Synthesis and biological activity of 6-substituted mitosene analogues of the mitomycins” (J Med Chem, 1985).

Tests used:
[1] = Partition coefficient between octanol and phosphate buffer (pH 7.4) was observed for the compound; type: physicochemical
Procedure, shortened: (§1)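 Partition coefficient measured as distribution between 1-octanol and pH 7.4 phosphate buffer, following the Hansch method.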

Escherichia coli [2] = experiment: Phage induction (ILB) in Escherichia coli: ratio was reported at a dose of 3.1 ug/mL
Escherichia coli [3] = experiment: Phage induction (ILB) in Escherichia coli: ratio was reported at a dose of 0.8 ug/mL
Mus musculus [4] = experiment: Antitumor activity against P388 mouse leukemia as maximum and median survival time as % T/C was reported at a dose of 3.2 mg/Kg per injection.; type: functional
Procedure, shortened: (§2)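 P388 ascites, 10⁶ cells implanted in female CDF₁ mice. Six mice per dose; single treatment on day 1 only. Ten controls received saline. Survival recorded as median survival time; % T/C = treated vs control MST, with % T/C > 125 taken as active.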

Mus musculus [5] = experiment: Antitumor activity against P388 mouse leukemia as maximum and average change in body weight was reported at a dose of 25.6 mg/kg per injection.; type: functional
Mus musculus [6] = experiment: Antitumor activity against P388 mouse leukemia as maximum and average change in body weight was reported at a dose of 6.4 mg/kg per injection.; type: functional
Mus musculus [7] = experiment: Antitumor activity against P388 mouse leukemia as maximum and median survival time as % T/C was reported at a dose of 12.8 mg/Kg per injection.; type: functional; procedure, shortened: as §2
Mus musculus [8] = experiment: Antitumor activity against P388 mouse leukemia as maximum and median survival time as % T/C was reported at a dose of 6.4 mg/Kg per injection.; type: functional; procedure, shortened: as §2
Mus musculus [9] = experiment: Antitumor activity against P388 mouse leukemia as maximum and average change in body weight was reported at a dose of 12.8 mg/kg per injection.; type: functional
Mus musculus [10] = species: Mus musculus; experiment: Antitumor activity in P388 mouse leukemia and maximum % T/C value was determined at optimal dose (OD); type: functional
Procedure, shortened: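 P388 ascites leukemia: 10⁶ ascites cells implanted in female CDF₁ mice. Each dose level was given on day 1 only, to six mice per dose. Ten control mice received saline. Median survival time (MST) was recorded, and % T/C > 125 was taken as active.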

Mus musculus [11] = experiment: Antitumor activity against P388 mouse leukemia as maximum and average change in body weight was reported at a dose of 3.2 mg/kg per injection.; type: functional
[12] = Partition coefficient between octanol and phosphate buffer (pH 7.4) was observed for the compound at pH 7.4.; type: physicochemical; procedure, shortened: as §1
Escherichia coli [13] = experiment: Induction of phage in Escherichia coli(ILB) expressed as Ratio of plaques in treated bacterial cultures to those in control at a dose of 0.8 ug/mL; type: functional
Procedure, shortened: (§3)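 Phage induction (ILB) in Escherichia coli: latent phage was activated in bacterial cultures exposed to compound at the stated concentration. Plaques (clear areas) were counted, and the value reported is plaques in treated culture divided by plaques in the untreated control.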

Escherichia coli [14] = experiment: Induction of phage in Escherichia coli(ILB) expressed as Ratio of plaques in treated bacterial cultures to those in control at a dose of 3.1 ug/mL; type: functional; procedure, shortened: as §3
Mus musculus [15] = experiment: Antitumor activity against P388 mouse leukemia as maximum and average change in body weight was reported at a dose of 0.2 mg/kg per injection.; type: functional
Mus musculus [16] = experiment: Antitumor activity against P388 mouse leukemia as maximum and average change in body weight was reported at a dose of 1.6 mg/kg per injection.; type: functional
Mus musculus [17] = experiment: Antitumor activity against P388 mouse leukemia as maximum and average change in body weight was reported at a dose of 0.4 mg/Kg per injection.; type: functional
Mus musculus [18] = experiment: Antitumor activity against P388 mouse leukemia as maximum and median survival time as % T/C was reported at a dose of 0.4 mg/Kg per injection.; type: functional; procedure, shortened: as §2
Mus musculus [19] = experiment: Antitumor activity against P388 mouse leukemia as maximum and median survival time as % T/C was reported at a dose of 4.8 mg/Kg per injection.; type: functional; procedure, shortened: as §2
Mus musculus [20] = experiment: Antitumor activity against P388 mouse leukemia as maximum and average change in body weight was reported at a dose of 0.8 mg/kg per injection.; type: functional
Mus musculus [21] = experiment: Antitumor activity against P388 mouse leukemia as maximum and median survival time as % T/C was reported at a dose of 1.6 mg/Kg per injection.; type: functional; procedure, shortened: as §2
Mus musculus [22] = experiment: Antitumor activity against P388 mouse leukemia as maximum and median survival time as % T/C was reported at a dose of 0.8 mg/Kg per injection.; type: functional; procedure, shortened: as §2
Mus musculus [23] = experiment: Antitumor activity against P388 mouse leukemia as maximum and median survival time as % T/C was reported at a dose of 0.2 mg/Kg per injection.; type: functional; procedure, shortened: as §2
Mus musculus [24] = experiment: Antitumor activity against P388 mouse leukemia as maximum and average change in body weight was reported at a dose of 4.8 mg/kg per injection.; type: functional

logD [1]	SMILES	ILB (Escherichia coli [2])	ILB (Escherichia coli [3])	T/C (Mus musculus [4])	T/C (Mus musculus [10])	Average weight change (Mus musculus [11])	other results
1.4	CNC(=O)OCc1c2c(n3c1C(OC(C)=O)CC3)C(=O)C=C(N1CCCC1)C2=O (centres undefined)	1	1	–	–	–	–
0.72	COC1=CC(=O)c2c(c(COC(N)=O)c3n2CCC3OC(C)=O)C1=O (centres undefined)	18.6	11.9	–	111%	–	–
2.08	CNC(=O)OCc1c2c(n3c1C(OC(C)=O)CC3)C(=O)C(Cl)=C(OC)C2=O (centres undefined)	27	12.1	–	–	–	–
1.19	CNC(=O)OCc1c2c(n3c1C(OC(C)=O)CC3)C(=O)C=C(OC)C2=O (centres undefined)	10.1	6	–	106%	–	–

More lines, now with the values behind:

SMILES	logD [1]	ILB (Escherichia coli [2])	ILB (Escherichia coli [3])	T/C (Mus musculus [4])	T/C (Mus musculus [10])	Average weight change (Mus musculus [11])	other results
CNC(=O)OCc1c2c(n3c1C(OC(C)=O)CC3)C(=O)C(C)=C(OC)C2=O (centres undefined)	2.39	34.1	16.6	120%	180%	1 g	Average weight change (Mus musculus [5]): -0.2 g; Average weight change (Mus musculus [6]): 1.2 g; T/C (Mus musculus [7]): 145%; T/C (Mus musculus [8]): 135%; Average weight change (Mus musculus [9]): 0 g
CNC(=O)OCc1c2c(n3c1C(OC(C)=O)CC3)C(=O)C(Br)=C(N)C2=O (centres undefined)	–	–	–	–	–	–	logD [12]: 1.15; ILB (Escherichia coli [13]): 1.2; ILB (Escherichia coli [14]): 1.1
CNC(=O)OCc1c2c(n3c1C(OC(C)=O)CC3)C(=O)C(Br)=C(OC)C2=O (centres undefined)	–	12.4	7.1	–	100%	–	–
CO[C@@]12[C@H](COC(N)=O)C3=C(C(=O)C(C)=C(N)C3=O)N1C[C@@H]1N[C@@H]12 [MITOMYCIN]	–	–	–	195%	–	-0.7 g	Average weight change (Mus musculus [15]): 0.8 g; Average weight change (Mus musculus [16]): -0.2 g; Average weight change (Mus musculus [17]): 0.3 g; T/C (Mus musculus [18]): 130%; T/C (Mus musculus [19]): 205%; Average weight change (Mus musculus [20]): 0.5 g; T/C (Mus musculus [21]): 150%; T/C (Mus musculus [22]): 135%; T/C (Mus musculus [23]): 120%; Average weight change (Mus musculus [24]): -2.2 g
COC1=C(C)C(=O)c2c(c(COC(N)=O)c3n2CCC3OC(C)=O)C1=O (centres undefined)	1.54	24.5	13.2	133%	165%	0.3 g	Average weight change (Mus musculus [16]): 0.6 g; Average weight change (Mus musculus [6]): 0.1 g; Average weight change (Mus musculus [20]): 1 g; T/C (Mus musculus [21]): 124%; T/C (Mus musculus [22]): 114%
